Data reported in the EternaBench riboswitch data.

Test system: MS2 coat protein
Assay: apparent Kd, MS2 coat protein; higher = weaker binding; RNA-MaP array; FMN 200 µM where present
How it was run: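 Designs on Illumina sequencing-chip clusters, transcribed by stalled E. coli RNA polymerase, were exposed to SNAP-549-labelled MS2 coat protein in doubling steps from 0.7 or 1.5 nM up to 3 µM, without and then with constant ligand. The buffer held 100 mM Tris-HCl pH 7.5, 80 mM KCl, 4 mM MgCl2, BSA, DTT, yeast tRNA and Tween-20. Apparent Kd values are medians of filtered per-cluster binding-curve fits to green signal normalised to red-channel RNA signal and control-cluster median Fmax.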

[1] = designed as: ON switch for flavin mononucleotide, no ligand
[2] = ligand present: flavin mononucleotide, designed as: ON switch for flavin mononucleotide
[3] = designed as: OFF switch for flavin mononucleotide, no ligand
[4] = ligand present: flavin mononucleotide, designed as: OFF switch for flavin mononucleotide

GGUGCACGCACAGGAUAUCCGGCGGAGCUCGUCGGAGAAGGGUGACAUGAGGAUCACCCAUGUACGUGCAACUCGGUUUGAGAG
apparent Kd [1]: 22.4 nM
apparent Kd [2]: 48.9 nM

AAUUUACAGGCAGGAUAUACAUGAGGAUCACCCAUGUAAUCAUAUGAUAUUUUUUUUGUAUGAGUGUAGAAGGGCCAAAUAAAA
apparent Kd [3]: 7.79 nM
apparent Kd [4]: 7.99 nM

UUGGACGUCGUAGGAUAUGUAGGUUAUUCCUACAUGAGGAUCACCCAUGUUGACAUGGAAGAAGGACAGAAGGACGAUGUCCAU
apparent Kd [1]: 184 nM
apparent Kd [2]: 4.18 nM

GCGUAUAUAUUAUUUAUUUAACUGUCAGAAGGUGAGAAGACGACAUGAGGAUCACCCAUGUUAUUCAAGGAUAUGAUAAUGCGC
apparent Kd [1]: 13.5 nM
apparent Kd [2]: 8.94 nM

UUGUUGUAUGUAGGAUAUGCAUAUUAUUAUUGUGCAGAAGGACAUGAGGAUCACCCAUGUAUAUUAUUAUUAUAUAUUAUAUAU
apparent Kd [3]: 35.3 nM
apparent Kd [4]: 54.3 nM

UUUUAGUCAGGAUAUCGUUAAUUUAAUUGUUUGUAUUAGUUCGAGAAGGGACAUGAGGAUCACCCAUGUACUUU
apparent Kd [3]: 23.7 nM
apparent Kd [4]: 24.5 nM

GAUAAACAUGAGGAUCACCCAUGUCAGGAUAUGCGCUAGCUAGCUAGCUAGCUAGCUAGCAGAAGGGACACUAC
apparent Kd [3]: 19.5 nM
apparent Kd [4]: 35 nM

GGAGAUACAUGAGGAUCACCCAUGUAGGAUAUAUAGUAUAUAUAUAGCGAAAGCUAUAUAUAUAUAUAGAAGGGCGUACACACC
apparent Kd [3]: 7.67 nM
apparent Kd [4]: 8.02 nM

AACAGACAUGAGGAUCACCCAUGUAGAAUUAUGGGAGGAUAUACAAAGACGAGAGUCAGAGUAGAAGGCCUAGGAC
apparent Kd [1]: 46.5 nM
apparent Kd [2]: 29.9 nM

AUUUCAUUCCUUCGACCAUUACCGAGAAGGGUCCACAUGAGGAUCACCCAUGUGGUCCUGAGCGGACAGGAUAUCGGAGUCGGG
apparent Kd [3]: 18.2 nM
apparent Kd [4]: 17.7 nM

UAAUAAUAAUAAUAAUCCUGCAUACAUGAGGAUCACCCAUGUAAGGAUAUCGUCAGGAAUACUGACGAGAAGGUACAUAGCAGG
apparent Kd [3]: 15.8 nM
apparent Kd [4]: 19.3 nM

CCGAUUAGCACAGGAUAUGGGAACUCGUAAUUCCCAGAAGGGUGAGCCAAUACAUGAGGAUCACCCAUGUGCGGUAGGUCGGGA
apparent Kd [1]: 40.5 nM
apparent Kd [2]: 51 nM

UGUGUCUGUAGAGGAUAUCCGGGCGUUCUGCUAGGAGAAGGCUGCAACACAUGAGGAUCACCCAUGUAGGUUGUGUCUCUCUAC
apparent Kd [3]: 4.82 nM
apparent Kd [4]: 9.87 nM

CGAUAGGACAGAGGAUAUGCCGAUAGGAUCUACUAUCGAAGAAUCCUCACAUGAGGAUCACCCAUGUAGAAGGCUGUCCUAUCU
apparent Kd [3]: 7.9 nM
apparent Kd [4]: 38.1 nM

CGUAUGUCAGGAUAUGCGUAUGCCAGUCAGGGCGAGUGGCAGCAGAAGGGACAUGAGGAUCACCCAUGUUCGGG
apparent Kd [3]: 60.8 nM
apparent Kd [4]: 51.3 nM

CUCGUGUGAGGAUAUCUAUUCCACGGACGGGAGUCUUGAAGAGAGAAGGCACAUGAGGAUCACCCAUGUAAUAA
apparent Kd [4]: 33.7 nM

UGUUACUAGUAAGGAUAUACUAGCGAUAAGCUAGUAGAAGGUACAGUCUUUUGUAUAACAUGUUUACAUGAGGAUCACCCAUGU
apparent Kd [1]: 10.6 nM
apparent Kd [2]: 8.02 nM

AACUAUGAAUUGAUAGUGUCUGACAGAAGGCAAUAGGUUGUGACCGACAUGAGGAUCACCCAUGUUGAGGAUAUGUCUAGCUAC
apparent Kd [3]: 53.2 nM
apparent Kd [4]: 366 nM

GCCAGAGCAGGAUAUUCAAUAUUCCACAUGAGGAUCACCCAUGUCCUGCGAAAGCAGGAGGGAGAAGGGCUCUGGC
apparent Kd [3]: 69.5 nM
apparent Kd [4]: 25.5 nM

AGCGUGGAGACAGGAUAUGAGAAUAGAUAGAAAUCAGAAGGGUCACAUGAGGAUCACCCAUGUAAAGUCUUGAGGAUGAGUGAU
apparent Kd [3]: 86.5 nM
apparent Kd [4]: 208 nM

CUCGGACAUGAGGAUCACCCAUGUGAGGAUAUGGUGCUAUCGUCAUUAGACGAUUGCGUUAGAAGGCACAUUUU
apparent Kd [3]: 31.4 nM
apparent Kd [4]: 80.1 nM

UUUAGUUCAGGAUAUGUAGAUUUUAACAUGAGGAUCACCCAUGUAGAUCCUGAAUUAACUACAGAAGGGAACAUUC
apparent Kd [3]: 17.1 nM
apparent Kd [4]: 44.2 nM

AAUAUAGAGCUGGAAUAAAACAUCACAUGAGGAUCACCCAUGUAGGAUAUCAGCACGAUAAGUGCUGAGAAGGACAUCCAGCUC
apparent Kd [3]: 14.9 nM
apparent Kd [4]: 14.1 nM

UGCCUACAUGAGGAUCACCCAUGUGAGGAUAUCCUGCGAGGAUCAAAAGAUCCUCGUGGGAGAAGGCGCUUGGA
apparent Kd [3]: 18.9 nM
apparent Kd [4]: 32.3 nM

CAGCGAUAGCUGAAUGGUACAUGGGAGGAUAUGGGUUACAUGAGGAUCACCCAUGUUAAAUAAUACUAGAAGGCCCAUGUACCU
apparent Kd [1]: 16.5 nM
apparent Kd [2]: 4.55 nM

UCAGUAGAGUCAGGAUAUACGUUAAAAUUUCCUCACAUGAGGAUCACCCAUGUAGAAGGGACUCUACUGUAAGUCGGAAACGAC
apparent Kd [3]: 35.2 nM
apparent Kd [4]: 686 nM

UAGAUGGGAGGAUAUACAUAGAUACAGAUUCGUGUAGUGCUACAUGAGGAUCACCCAUGUAGAAGGCCCGUCUU
apparent Kd [3]: 16.2 nM
apparent Kd [4]: 71.9 nM

UGGACCGAGCUGUCGGUUGACUCUUAGGAUAUGACAUGAGGAUCACCCAUGUGGGAUCUAAAUUGUCAGAAGGAGGGUUCUGGG
apparent Kd [3]: 283 nM
apparent Kd [4]: 51.4 nM
